Key:
[1] = test system: Rattus norvegicus; experiment: Antiarthritic activity in complete Freund's adjuvant-induced rat arthritis model assessed as reduction of paw volume in injected paw at 50 mg/kg, sc qd for 28 days; format: functional; settings: 672 h, route subcutaneous
Procedure, shortened: (§1)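 Rat adjuvant-induced polyarthritis. Compounds were dissolved or suspended in sterile saline, sonicated as needed, brought to pH 7.0 with NaOH, and kept as frozen aliquots, fresh each dosing day. Dosing was sc once daily for 28 days, by body weight. The arthritic control group got vehicle sc. Injected and noninjected hindpaw volumes were measured on day 28 by mercury displacement plethysmography and expressed as % inhibition.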

[2] = test system: Rattus norvegicus; experiment: Antiarthritic activity in complete Freund's adjuvant-induced rat arthritis model assessed as reduction of paw volume in injected paw at 30 mg/kg, sc qd for 28 days; format: functional; settings: 672 h, route subcutaneous; procedure, shortened: as §1
[3] = test system: Rattus norvegicus; experiment: Antiarthritic activity in complete Freund's adjuvant-induced rat arthritis model assessed as reduction of paw volume in injected paw at 20 mg/kg, sc qd for 28 days; format: functional; settings: 672 h, route subcutaneous; procedure, shortened: as §1
[4] = test system: Rattus norvegicus; experiment: Antiarthritic activity in complete Freund's adjuvant-induced rat arthritis model assessed as reduction of paw volume in injected paw at 10 mg/kg, sc qd for 28 days; format: functional; settings: 672 h, route subcutaneous; procedure, shortened: as §1
[5] = test system: Rattus norvegicus; experiment: Antiarthritic activity in complete Freund's adjuvant-induced rat arthritis model assessed as reduction of paw volume in non-injected paw at 50 mg/kg, sc qd for 28 days; format: functional; settings: 672 h, route subcutaneous; procedure, shortened: as §1
[6] = test system: Rattus norvegicus; experiment: Antiarthritic activity in complete Freund's adjuvant-induced rat arthritis model assessed as reduction of paw volume in non-injected paw at 30 mg/kg, sc qd for 28 days; format: functional; settings: 672 h, route subcutaneous; procedure, shortened: as §1
[7] = test system: Rattus norvegicus; experiment: Antiarthritic activity in complete Freund's adjuvant-induced rat arthritis model assessed as reduction of paw volume in non-injected paw at 20 mg/kg, sc qd for 28 days; format: functional; settings: 672 h, route subcutaneous; procedure, shortened: as §1
[8] = test system: Rattus norvegicus; experiment: Antiarthritic activity in complete Freund's adjuvant-induced rat arthritis model assessed as reduction of paw volume in non-injected paw at 10 mg/kg, sc qd for 28 days; format: functional; settings: 672 h, route subcutaneous; procedure, shortened: as §1
[9] = test system: Mus musculus; experiment: Antiinflammatory activity in methylated bovine serum albumin sensitized delayed-type hypersensitivity granuloma mouse model assessed as reduction of granuloma dry weight at 100 mg/kg, sc qd for 9 days; format: functional; settings: 216 h, route subcutaneous
Procedure, shortened: (§2)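 Groups of 10 female mice (25 g) were sensitized sc over the inguinal lymph node with mBSA emulsion in saline, Freund's incomplete adjuvant and dextran. Three weeks later, two 6-mm hydroxyapatite discs soaked in mBSA (30 mg/mL saline) were implanted sc in the dorsum. Compounds at pH 7.4 were given sc into the scruff at 0.1 mL/10 g, daily from implantation to day 9. Granuloma wet and dry weights were recorded as % inhibition.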

[10] = test system: Mus musculus; experiment: Antiinflammatory activity in methylated bovine serum albumin sensitized delayed-type hypersensitivity granuloma mouse model assessed as reduction of granuloma dry weight at 60 mg/kg, sc qd for 9 days; format: functional; settings: 216 h, route subcutaneous; procedure, shortened: as §2
[11] = test system: Mus musculus; experiment: Antiinflammatory activity in methylated bovine serum albumin sensitized delayed-type hypersensitivity granuloma mouse model assessed as reduction of granuloma dry weight at 25 mg/kg, sc qd for 9 days; format: functional; settings: 216 h, route subcutaneous; procedure, shortened: as §2
[12] = test system: Mus musculus; experiment: Antiinflammatory activity in methylated bovine serum albumin sensitized delayed-type hypersensitivity granuloma mouse model assessed as reduction of granuloma wet weight at 100 mg/kg, sc qd for 9 days; format: functional; settings: 216 h, route subcutaneous; procedure, shortened: as §2
[13] = test system: Mus musculus; experiment: Antiinflammatory activity in methylated bovine serum albumin sensitized delayed-type hypersensitivity granuloma mouse model assessed as reduction of granuloma wet weight at 60 mg/kg, sc qd for 9 days; format: functional; settings: 216 h, route subcutaneous; procedure, shortened: as §2
[14] = test system: Mus musculus; experiment: Antiinflammatory activity in methylated bovine serum albumin sensitized delayed-type hypersensitivity granuloma mouse model assessed as reduction of granuloma wet weight at 25 mg/kg, sc qd for 9 days; format: functional; settings: 216 h, route subcutaneous; procedure, shortened: as §2
[15] = test system: Mus musculus; experiment: Toxicity in albino mouse assessed as mortality at 500 to 1000 mg/kg, […] after 24 hrs; format: organism-based; design: dose 500-1000 mg/kg; settings: in vivo
Procedure, shortened: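 Albino mice (20-25 g) were split into 6 groups of 8. Compounds were given at 500, 750 and 1000 mg/kg; controls received buffer only. Toxic symptoms, mortality and postmortem findings were recorded 24 h after administration. LD50 was calculated by the Dm − Σ(z×d)/n formula.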

[16] = test system: Mus musculus; experiment: Toxicity in albino mouse assessed as toxic symptoms at 500 to 1000 mg/kg, ip after 24 hrs; settings: in vivo
[17] = test system: Rattus norvegicus; experiment: Antiarthritic activity in complete Freund's adjuvant-induced rat arthritis model assessed as reduction of paw volume in injected paw at 100 mg/kg, sc qd for 28 days; format: functional; settings: 672 h, route subcutaneous; procedure, shortened: as §1
[18] = test system: Rattus norvegicus; experiment: Antiarthritic activity in complete Freund's adjuvant-induced rat arthritis model assessed as reduction of paw volume in non-injected paw at 100 mg/kg, sc qd for 28 days; format: functional; settings: 672 h, route subcutaneous; procedure, shortened: as §1
[19] = test system: Mus musculus; experiment: Antiinflammatory activity in methylated bovine serum albumin sensitized delayed-type hypersensitivity granuloma mouse model assessed as reduction of granuloma dry weight at 50 mg/kg, sc qd for 9 days; format: functional; settings: 216 h, route subcutaneous; procedure, shortened: as §2
[20] = test system: Mus musculus; experiment: Antiinflammatory activity in methylated bovine serum albumin sensitized delayed-type hypersensitivity granuloma mouse model assessed as reduction of granuloma wet weight at 50 mg/kg, sc qd for 9 days; format: functional; settings: 216 h, route subcutaneous; procedure, shortened: as §2
[21] = test system: HepG2; experiment: Cytotoxicity against human HepG2 cells after 48 hrs by SRB assay; format: functional, cell-based; settings: HepG2, 48 h
Procedure, shortened: (§3)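 Cells were seeded at 10^4 per well and allowed to attach for 24 h. They were then exposed to four compound concentrations (5, 12.5, 25, 50), each in triplicate wells, for 48 h at 37 °C in 5% CO2. Cells were fixed and stained with sulforhodamine B, washed with acetic acid, and bound dye was recovered in Tris-EDTA pH 7.4 and read on a plate reader. IC50 was taken from survival curves using the triplicate means.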

[22] = test system: HCT-116; experiment: Cytotoxicity against human HCT116 cells after 48 hrs by SRB assay; format: functional, cell-based; settings: HCT-116, 48 h; procedure, shortened: as §3

Compound | inhibition in vivo at 50 mg/kg [1] [%] | inhibition in vivo at 30 mg/kg [2] [%] | inhibition in vivo at 20 mg/kg [3] [%] | inhibition in vivo at 10 mg/kg [4] [%] | inhibition in vivo at 50 mg/kg [5] [%] | inhibition in vivo at 30 mg/kg [6] [%] | inhibition in vivo at 20 mg/kg [7] [%] | inhibition in vivo at 10 mg/kg [8] [%] | inhibition in vivo at 100 mg/kg [9] [%] | inhibition in vivo at 60 mg/kg [10] [%] | inhibition in vivo at 25 mg/kg [11] [%] | inhibition in vivo at 100 mg/kg [12] [%] | inhibition in vivo at 60 mg/kg [13] [%] | inhibition in vivo at 25 mg/kg [14] [%] | inhibition in vivo at 100 mg/kg [17] [%] | inhibition in vivo at 100 mg/kg [18] [%] | inhibition in vivo at 50 mg/kg [19] [%] | inhibition in vivo at 50 mg/kg [20] [%] | other results
CCOP(=O)(OCC)C1(P(=O)(OCC)OCC)Nc2ccccc2C1=S | 15 | 11 | 7 | 5 | 64 | 58 | 60 | 48 | 46 | 42 | 30 | 44 | 31 | 24 |  |  |  |  | 
CCOP(=O)(OCC)C1=C(S)c2ccccc2N(C)P1(=O)OCC (configuration not stated) | 37 | 35 | 27 | 18 | 76 | 73 | 60 | 66 | 55 | 53 | 50 | 50 | 48 | 33 |  |  |  |  | Activity [15]: Non-toxic; Activity [16]: Non-toxic
O=P(O)(O)C(Cl)(Cl)P(=O)(O)O [CLODRONIC ACID] | 35 | 34 | 28 | 23 | 68 | 62 | 70 | 56 | 48 | 44 | 33 | 44 | 40 | 30 |  |  |  |  | 
CCOP(=O)(OCC)C1(P(=O)(OCC)OCC)C(=S)c2ccccc2N=C1C | 20 | 18 | 23 | < 5 | 66 | 72 | 61 | 38 | 44 | 37 | 24 | 40 | 30 | 20 |  |  |  |  | 
CN1c2ccccc2C(=S)C1(P(=O)(O)O)P(=O)(O)O | < 5 |  |  |  | 18 |  |  |  | 32 |  |  | 25 |  |  | 13 | 27 | 16 | 15 | 
CC1=Nc2ccc(Br)cc2C(=S)C1(P(=O)(O)O)P(=O)(O)O | < 5 |  |  |  | 12 |  |  |  | 25 |  |  | 13 |  |  | 21 | 18 | 18 | < 10 | 
COc1cccc2c1C(=O)c1c(O)c3c(c(O)c1C2=O)C[C@@](O)(C(=O)CO)C[C@@H]3O[C@H]1C[C@H](N)[C@H](O)[C@H](C)O1 [DOXORUBICIN] |  |  |  |  |  |  |  |  |  |  |  |  |  |  |  |  |  |  | IC50 [21]: 5.7 µM; IC50 [22]: 6.86 µM
CCOP1(=O)Nc2ccccc2C(S)=C1P(=O)(OCC)OCC (configuration not stated) | 25 | 14 | 10 | < 5 | 75 | 68 | 56 | 66 | 50 | 42 | 38 | 51 | 44 | 33 |  |  |  |  | 
CCN(CC)c1ccc(C2=NC(P(=O)(O)O)(P(=O)(O)O)C(=S)c3ccccc32)cc1 | < 5 |  |  |  | 10 |  |  |  | 30 |  |  | 23 |  |  | 18 | 24 | 26 | 16 | 
CCOP(=O)(OCC)C1(P(=O)(OCC)OCC)N=C(c2ccc(N(CC)CC)cc2)c2ccccc2C1=S | 24 | 16 | 20 | < 5 | 65 | 52 | 56 | 44 | 44 | 40 | 32 | 34 | 31 | 22 |  |  |  |  | Activity [15]: Non-toxic; Activity [16]: Non-toxic
O=P(O)(O)C1(P(=O)(O)O)C(=S)c2ccccc2N=C1C1CCCCC1 | < 5 |  |  |  | 8 |  |  |  | 36 |  |  | 24 |  |  | 16 | 14 | 28 | 19 | 

— ChEMBL document CHEMBL2010692, “Inhibitory effect of novel S,N-bisphosphonates on some carcinoma cell lines, osteoarthritis, and chronic inflammation” (Eur J Med Chem, 2012)
